What was measured:
[1] = biological target: Adenosine receptors; A1 & A3 (Homo sapiens) (UniProt P30542+P0DMS8); experiment: Selectivity for adenosine A1 receptor over adenosine A3 receptor; type: protein assay
Method in brief: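 Ratio of A3 Ki-High (CHO-A3 cells, [¹²⁵I]-AB-MECA, no GTP) to A1 Ki-Low (DDT membranes, [³H]-CPX, with GTPγS).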

Adenosine receptor A2a = Adenosine receptor A2a (Homo sapiens, UniProt P29274); experiment: Displacement of [3H]ZM-241385 from A2A adenosine A2A receptor expressed in HEK cells; type: cell-based, HEK293
Sequence of Adenosine receptor A2a (P29274 whole entry): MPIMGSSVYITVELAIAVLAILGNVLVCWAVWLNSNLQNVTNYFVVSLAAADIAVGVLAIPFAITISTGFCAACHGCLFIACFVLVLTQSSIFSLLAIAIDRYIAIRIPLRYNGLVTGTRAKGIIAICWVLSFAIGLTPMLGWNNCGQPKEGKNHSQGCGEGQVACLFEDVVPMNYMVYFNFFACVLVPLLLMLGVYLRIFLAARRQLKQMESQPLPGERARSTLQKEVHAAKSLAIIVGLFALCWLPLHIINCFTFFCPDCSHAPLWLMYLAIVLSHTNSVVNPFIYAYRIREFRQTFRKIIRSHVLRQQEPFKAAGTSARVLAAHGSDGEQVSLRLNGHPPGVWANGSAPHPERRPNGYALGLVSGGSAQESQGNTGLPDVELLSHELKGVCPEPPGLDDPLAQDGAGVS
Method in brief: (§1)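 HEK cells expressing A2A or A2B receptor, [³H]-ZM241385 radioligand, run without GTP; Ki for the high-affinity (coupled) state. 95% confidence limits generally 15% of mean.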

Adenosine receptor A2b = biological target: T1, Adenosine receptor A2b (Homo sapiens, UniProt P29275); experiment: Displacement of [3H]ZM241385 from adenosine A2B receptor expressed in HEK cells; type: cell-based, HEK293; method in brief: as §1
T1 sequence (P29275 whole entry): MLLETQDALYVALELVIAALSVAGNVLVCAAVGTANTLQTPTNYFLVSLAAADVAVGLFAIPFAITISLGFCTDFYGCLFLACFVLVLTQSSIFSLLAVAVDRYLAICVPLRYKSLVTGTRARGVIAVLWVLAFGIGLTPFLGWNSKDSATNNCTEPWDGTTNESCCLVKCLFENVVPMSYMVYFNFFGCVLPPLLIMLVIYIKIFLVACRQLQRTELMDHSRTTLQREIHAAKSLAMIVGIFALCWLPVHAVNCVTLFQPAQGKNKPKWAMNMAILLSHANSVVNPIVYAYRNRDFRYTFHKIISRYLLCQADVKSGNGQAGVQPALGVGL

Adenosine receptor A3 = biological target: T2, Adenosine receptor A3 (Homo sapiens, UniProt P0DMS8); experiment: Displacement of [125I]ABMECA from adenosine A3 receptor expressed in CHO cells; type: cell-based
T2 sequence (P0DMS8 whole entry): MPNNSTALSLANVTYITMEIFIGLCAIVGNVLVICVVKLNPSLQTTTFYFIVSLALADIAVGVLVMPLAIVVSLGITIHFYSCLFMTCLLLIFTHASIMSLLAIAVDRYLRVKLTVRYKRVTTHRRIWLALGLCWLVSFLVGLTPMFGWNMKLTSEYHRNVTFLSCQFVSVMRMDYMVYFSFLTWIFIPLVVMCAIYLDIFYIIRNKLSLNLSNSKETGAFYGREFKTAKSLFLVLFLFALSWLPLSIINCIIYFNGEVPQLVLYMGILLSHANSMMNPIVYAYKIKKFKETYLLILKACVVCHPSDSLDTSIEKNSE

[2] = biological target: Adenosine receptors; A1 & A2a (Homo sapiens) (UniProt P30542+P29274); experiment: Selectivity for adenosine A1 receptor over adenosine A2A receptor; type: protein assay
[3] = biological target: Adenosine receptor A1 (Mesocricetus auratus); experiment: Displacement of [3H]CPX from adenosine A1 receptor in DDT membranes
[4] = biological target: T3, Adenosine receptor A1 (Rattus norvegicus) (UniProt P25099); experiment: Agonist activity at adenosine A1 receptor in rat brain membrane assessed as stimulation of [35S]GTP-gamma-S binding relative to CPA; type: functional, cell membranes
T3 sequence (whole entry): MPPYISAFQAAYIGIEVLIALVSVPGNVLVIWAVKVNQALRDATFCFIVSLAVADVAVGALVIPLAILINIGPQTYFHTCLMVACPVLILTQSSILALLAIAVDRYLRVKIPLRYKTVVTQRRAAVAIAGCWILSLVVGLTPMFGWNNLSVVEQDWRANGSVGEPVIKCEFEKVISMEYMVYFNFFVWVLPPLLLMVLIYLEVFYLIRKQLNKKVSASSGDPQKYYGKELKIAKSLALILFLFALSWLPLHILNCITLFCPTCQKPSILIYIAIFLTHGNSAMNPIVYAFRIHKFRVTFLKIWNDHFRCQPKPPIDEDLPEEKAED
Method in brief: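 Rat brain membranes; agonist-induced [³⁵S]GTPγS binding to G protein measured, with maximal stimulation by the full agonist CPA set as 100% and efficacy expressed relative to it.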

Sequence of Adenosine receptors; A1 & A3 (Homo sapiens) (P30542 whole entry, looked up, one chain of several): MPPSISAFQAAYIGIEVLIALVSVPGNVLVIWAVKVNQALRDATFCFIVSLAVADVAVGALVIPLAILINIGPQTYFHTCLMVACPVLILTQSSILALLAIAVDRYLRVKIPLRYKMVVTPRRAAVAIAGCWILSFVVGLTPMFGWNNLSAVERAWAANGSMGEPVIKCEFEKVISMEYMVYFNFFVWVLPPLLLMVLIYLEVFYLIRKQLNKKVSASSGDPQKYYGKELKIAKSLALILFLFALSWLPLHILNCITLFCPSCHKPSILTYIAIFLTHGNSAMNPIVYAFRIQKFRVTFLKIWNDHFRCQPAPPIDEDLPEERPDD

SMILES	Ratio Ki [1]	Ki (Adenosine receptor A2a) [µM]	Ki (Adenosine receptor A2b) [µM]	Ki (Adenosine receptor A3) [µM]	Ratio Ki [2]	Ki [3] [µM]	Intrinsic activity [4] [%]
NC(=O)c1cnn(-c2nc(NC3CCCC3)c3ncn([C@@H]4O[C@H](CO)[C@@H](O)[C@H]4O)c3n2)c1	633	> 5	> 6	0.38	> 600		
CCOC(=O)c1cnn(-c2nc(NC3CCCC3)c3ncn([C@@H]4O[C@H](CO)[C@@H](O)[C@H]4O)c3n2)c1	21	> 5	> 6	0.019			
CNC(=O)c1cnn(-c2nc(NC3CCCCC3)c3ncn([C@@H]4O[C@H](CO)[C@@H](O)[C@H]4O)c3n2)c1	19	> 5	> 6	0.158			
CCOC(=O)c1cnn(-c2nc(NC3CCCCC3)c3ncn([C@@H]4O[C@H](CO)[C@@H](O)[C@H]4O)c3n2)c1	1	> 5	> 6	0.03			
O=C(O)c1cnn(-c2nc(NC34CCC(CC3)C4)c3ncn([C@@H]4O[C@H](CO)[C@@H](O)[C@H]4O)c3n2)c1	> 5000	> 5	> 6	> 5			
OC[C@H]1O[C@@H](n2cnc3c(NC45CCC(CC4)C5)nc(-n4cccn4)nc32)[C@H](O)[C@@H]1O	3180	> 5	> 6	1.27			
O=C(O)c1cnn(-c2nc(NC3CCCC3)c3ncn([C@@H]4O[C@H](CO)[C@@H](O)[C@H]4O)c3n2)c1	468	> 5	> 6	4.12			100
CNC(=O)c1cnn(-c2nc(NC3CCCC3)c3ncn([C@@H]4O[C@H](CO)[C@@H](O)[C@H]4O)c3n2)c1	710	> 5	> 6	1.42			

Other lines, results leading:

Ratio Ki [1]	Ki (Adenosine receptor A2a) [µM]	Ki (Adenosine receptor A2b) [µM]	Ki (Adenosine receptor A3) [µM]	Ratio Ki [2]	Ki [3] [µM]	Intrinsic activity [4] [%]	SMILES
3	> 5	> 6	0.105				OC[C@H]1O[C@@H](n2cnc3c(NC4CCCC4)nc(-n4cccn4)nc32)[C@H](O)[C@@H]1O
20	> 5	> 6	0.02				CCNC(=O)c1cnn(-c2nc(NC3CCCC3)c3ncn([C@@H]4O[C@H](CO)[C@@H](O)[C@H]4O)c3n2)c1
					3.7		CCNc1nc(-n2cc(-c3ccc(OC)cc3)cn2)nc2c1ncn2[C@@H]1O[C@H](CO)[C@@H](O)[C@H]1O
83	> 5	> 6	0.25				CCOC(=O)c1cnn(-c2nc(NC34CCC(CC3)C4)c3ncn([C@@H]4O[C@H](CO)[C@@H](O)[C@H]4O)c3n2)c1

From ChEMBL document CHEMBL1146258, “N6-Cycloalkyl-2-substituted adenosine derivatives as selective, high affinity adenosine A1 receptor agonists” (Bioorg Med Chem Lett, 2007)
